Measurements from ChEMBL document CHEMBL1145480, “Horizontal gene transfer of ftsI, encoding penicillin-binding protein 3, in Haemophilus influenzae” (2007).
Converted amounts (≈) assume the structure as drawn.

Tests used:
Format in all cases: functional
Haemophilus haemolyticus [1] = assay: Antibacterial activity against Haemophilus haemolyticus MSC07286 by broth microdilution method
Haemophilus influenzae [2] = assay: Antibacterial activity against Haemophilus influenzae MSC06651 by broth microdilution method
In short: (§1)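 MICs were determined by broth dilution following CLSI guidelines (approved standard M7-A7). The agents were rifampin, cefdinir and fosfomycin. Strains were routinely grown on chocolate II agar or in brain heart infusion broth with 2% defibrinated, lysed horse blood plus 15 μg/ml β-NAD+.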

Haemophilus influenzae [3] = assay: Antibacterial activity against Haemophilus influenzae MSC06647 by broth microdilution method; in short: as §1
Haemophilus influenzae [4] = assay: Antibacterial activity against Haemophilus influenzae MSC02070 by broth microdilution method; in short: as §1
Haemophilus influenzae [5] = assay: Antibacterial activity against Haemophilus influenzae MSC06663 by broth microdilution method; in short: as §1
Aggregatibacter segnis = assay: Antibacterial activity against Haemophilus segnis ATCC 33393 by broth microdilution method
Haemophilus influenzae [6] = assay: Antibacterial activity against rifampin-resistant Haemophilus influenzae RdRIF by broth microdilution method; in short: as §1
Haemophilus influenzae [7] = assay: Antibacterial activity against Haemophilus influenzae MSC01432 by broth microdilution method; in short: as §1
Haemophilus influenzae [8] = assay: Antibacterial activity against Haemophilus influenzae MSC01363 by broth microdilution method; in short: as §1
Haemophilus influenzae [9] = assay: Antibacterial activity against Haemophilus influenzae MSC01855 by broth microdilution method; in short: as §1
Haemophilus haemolyticus [10] = assay: Antibacterial activity against Haemophilus haemolyticus ATCC 33390 by broth microdilution method
Haemophilus influenzae [11] = assay: Antibacterial activity against Haemophilus influenzae MSC02022 by broth microdilution method; in short: as §1
[12] = test system: Aggregatibacter aphrophilus; assay: Antibacterial activity against Haemophilus aphrophilus ATCC 33389 by broth microdilution method
[13] = test system: Aggregatibacter aphrophilus; assay: Antibacterial activity against Haemophilus paraphrophilus ATCC 29241 by broth microdilution method
[14] = test system: Haemophilus parainfluenzae; assay: Antibacterial activity against Haemophilus parainfluenzae ATCC 33392 by broth microdilution method
Haemophilus influenzae [15] = assay: Antibacterial activity against Haemophilus influenzae MSC07169 by broth microdilution method; in short: as §1
[16] = test system: Haemophilus parahaemolyticus; assay: Antibacterial activity against Haemophilus parahaemolyticus ATCC 10014 by broth microdilution method
Haemophilus influenzae [17] = assay: Antibacterial activity against Haemophilus influenzae MSC01400 by broth microdilution method; in short: as §1
Haemophilus influenzae [18] = assay: Antibacterial activity against Haemophilus influenzae MSC02104 by broth microdilution method
Haemophilus influenzae [19] = assay: Antibacterial activity against Haemophilus influenzae MSC07771 by broth microdilution method; in short: as §1
Haemophilus influenzae [20] = assay: Antibacterial activity against Haemophilus influenzae MSC01869 by broth microdilution method; in short: as §1
Haemophilus influenzae [21] = assay: Antibacterial activity against Haemophilus influenzae MSC07237 by broth microdilution method; in short: as §1
Haemophilus influenzae [22] = assay: Antibacterial activity against Haemophilus influenzae MSC02149 by broth microdilution method; in short: as §1
[23] = test system: Haemophilus paraphrohaemolyticus; assay: Antibacterial activity against Haemophilus paraphrohaemolyticus ATCC 29237 by broth microdilution method
Haemophilus influenzae [24] = assay: Antibacterial activity against Haemophilus influenzae Rd by broth microdilution method; in short: as §1
Haemophilus influenzae [25] = assay: Antibacterial activity against rifampin and cefdinir-resistant Haemophilus influenzae RdRIF/MSC06663 mutant by broth microdilution method; in short: as §1
Haemophilus influenzae [26] = assay: Antibacterial activity against rifampin and cefdinir-resistant Haemophilus influenzae RdRIF/MSC06647 mutant by broth microdilution method; in short: as §1
Haemophilus influenzae [27] = assay: Antibacterial activity against rifampin and cefdinir-resistant Haemophilus influenzae RdRIF/MSC06651 mutant by broth microdilution method; in short: as §1

| SMILES | MIC (Haemophilus haemolyticus [1]) [mg/L] | MIC (Haemophilus influenzae [2]) [mg/L] | MIC (Haemophilus influenzae [3]) [mg/L] | MIC (Haemophilus influenzae [4]) [mg/L] | MIC (Haemophilus influenzae [5]) [mg/L] | MIC (Aggregatibacter segnis) [mg/L] | MIC (Haemophilus influenzae [6]) [mg/L] | MIC (Haemophilus influenzae [7]) [mg/L] | MIC (Haemophilus influenzae [8]) [mg/L] | MIC (Haemophilus influenzae [9]) [mg/L] | MIC (Haemophilus haemolyticus [10]) [mg/L] | MIC (Haemophilus influenzae [11]) [mg/L] | MIC [12] [mg/L] | MIC [13] [mg/L] | MIC [14] [mg/L] | MIC (Haemophilus influenzae [15]) [mg/L] | MIC (Haemophilus influenzae [24]) [mg/L] | MIC (Haemophilus influenzae [25]) [mg/L] | MIC (Haemophilus influenzae [26]) [mg/L] | MIC (Haemophilus influenzae [27]) [mg/L] | also measured |
| --- | --- | --- | --- | --- | --- | --- | --- | --- | --- | --- | --- | --- | --- | --- | --- | --- | --- | --- | --- | --- | --- |
| CC1(C)S[C@@H]2[C@H](NC(=O)[C@H](N)c3ccccc3)C(=O)N2[C@H]1C(=O)O [AMPICILLIN] | 2 (≈ 5.72 µM) | 2 (≈ 5.72 µM) | 2 (≈ 5.72 µM) | 8 (≈ 22.9 µM) | 1 (≈ 2.86 µM) | 0.5 (≈ 1.43 µM) | 0.25 (≈ 0.715 µM) | 1 (≈ 2.86 µM) | 2 (≈ 5.72 µM) | 4 (≈ 11.4 µM) | 0.5 (≈ 1.43 µM) | 1 (≈ 2.86 µM) | 0.5 (≈ 1.43 µM) | 0.25 (≈ 0.715 µM) | 0.5 (≈ 1.43 µM) | 1 (≈ 2.86 µM) | – | – | – | – | MIC [16]: 0.25 mg/L (≈ 0.715 µM); MIC (Haemophilus influenzae [17]): 8 mg/L (≈ 22.9 µM); MIC (Haemophilus influenzae [18]): > 64 mg/L; MIC (Haemophilus influenzae [19]): 2 mg/L (≈ 5.72 µM); MIC (Haemophilus influenzae [20]): > 64 mg/L; MIC (Haemophilus influenzae [21]): 4 mg/L (≈ 11.4 µM); MIC (Haemophilus influenzae [22]): 8 mg/L (≈ 22.9 µM); MIC [23]: 0.25 mg/L (≈ 0.715 µM) |
| C=CC1=C(C(=O)O)N2C(=O)[C@@H](NC(=O)/C(=N\O)c3csc(N)n3)[C@H]2SC1 [CEFDINIR] | 2 (≈ 5.06 µM) | 8 (≈ 20.2 µM) | 1 (≈ 2.53 µM) | 8 (≈ 20.2 µM) | 2 (≈ 5.06 µM) | 0.06 (≈ 0.152 µM) | 0.25 (≈ 0.632 µM) | 2 (≈ 5.06 µM) | 1 (≈ 2.53 µM) | 8 (≈ 20.2 µM) | 0.12 (≈ 0.303 µM) | 2 (≈ 5.06 µM) | 0.12 (≈ 0.303 µM) | 0.06 (≈ 0.152 µM) | 0.12 (≈ 0.303 µM) | 1 (≈ 2.53 µM) | 0.25 (≈ 0.632 µM) | 8 (≈ 20.2 µM) | 2 (≈ 5.06 µM) | 8 (≈ 20.2 µM) | MIC [16]: 0.016 mg/L (≈ 0.0405 µM); MIC (Haemophilus influenzae [17]): 8 mg/L (≈ 20.2 µM); MIC (Haemophilus influenzae [18]): 16 mg/L (≈ 40.5 µM); MIC (Haemophilus influenzae [19]): 1 mg/L (≈ 2.53 µM); MIC (Haemophilus influenzae [20]): 8 mg/L (≈ 20.2 µM); MIC (Haemophilus influenzae [21]): 16 mg/L (≈ 40.5 µM); MIC (Haemophilus influenzae [22]): 16 mg/L (≈ 40.5 µM); MIC [23]: 0.016 mg/L (≈ 0.0405 µM) |
| C[C@@H]1O[C@@H]1P(=O)(O)O [FOSFOMYCIN] | – | 256 (≈ 1850 µM) | 0.12 (≈ 0.869 µM) | – | 0.06 (≈ 0.435 µM) | – | 2 (≈ 14.5 µM) | – | – | – | – | – | – | – | – | – | 2 (≈ 14.5 µM) | 2 (≈ 14.5 µM) | 2 (≈ 14.5 µM) | 1 (≈ 7.24 µM) | – |
| CO[C@H]1/C=C/O[C@@]2(C)Oc3c(C)c(O)c4c(O)c(c(/C=N/N5CCN(C)CC5)c(O)c4c3C2=O)NC(=O)/C(C)=C\C=C\[C@H](C)[C@H](O)[C@@H](C)[C@@H](O)[C@@H](C)[C@H](OC(C)=O)[C@@H]1C [RIFAMPIN] | – | 0.5 (≈ 0.608 µM) | 0.25 (≈ 0.304 µM) | – | 0.5 (≈ 0.608 µM) | – | > 128 | – | – | – | – | – | – | – | – | – | 0.5 (≈ 0.608 µM) | > 128 | > 128 | > 128 | – |
